According to ChEMBL document CHEMBL1122999 (J Med Chem, 1985):

Legend:
Rattus norvegicus [1] = organism: Rattus norvegicus; assay: Inhibition of GABA uptake from rat diencephalon-midbrain at 100 uM concentration; type: functional
[2] = (§1) Inhibition of GABA uptake from rat diencephalon-midbrain,
Summary of the method: (§2)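 P2 synaptosomal fraction prepared from rat brain in 0.32 M sucrose by 1000g and 16500g spins. About 150 µg protein preincubated 15 min at 37 °C with inhibitor in oxygenated Tris/NaCl buffer, pH 7.4, containing 2.7 mM CaCl2 and 10 µM aminooxyacetic acid. Uptake of 1 µM [3H]GABA run for 3 min, then filtered and counted. Accumulation at 0 °C subtracted. Screening at 10, 1 and 0.1 µM in quadruplicate on pooled diencephalon-midbrain tissue.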

[3] = target: T1, GABA-A receptor; anion channel (Rattus norvegicus) (UniProt O09028+P15431+P18506+P18508+P19969+P20236+P23574+P23576+P28471+P28473+P30191+P62813+P63079+P63138+Q91ZM7+Q9ES14); assay: Displacement of [3H]- muscimol from GABA-A receptor from rat cerebellum membrane at 100 uM; type: tissue-based
[4] = target: Norepinephrine transporter (Rattus norvegicus, UniProt Q9WTR4); assay: (§3) Inhibition of Norepinephrine uptake from rat diencephalon-midbrain
[5] = Dissociation constant pKa (CO2H) of the compound; type: physicochemical
Rattus norvegicus [6] = organism: Rattus norvegicus; assay: as §1; type: functional, organism-based
[7] = Dissociation constant pKa (N) of the compound; type: physicochemical
[8] = target: 4-aminobutyrate aminotransferase, mitochondrial (Rattus norvegicus) (UniProt P50554); assay: Percent of enzyme inhibition by Gamma-amino-N-butyrate transaminase assay method; settings: concentration not given here
Summary of the method: (§4)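 Rat diencephalon-midbrain homogenate in Tris-HCl pH 8.0 with Triton X-100. Incubated with 2 mM α-ketoglutarate, 0.2 mM GABA and 20 µM pyridoxal phosphate, test agent at 1 mM final, 30 min at 37 °C. Blanks held at 4 °C. Glutamate formed read fluorometrically as NADH via glutamate dehydrogenase.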

[9] = target: T2, Glutamate decarboxylase 1 (Rattus norvegicus) (UniProt P18088); assay: Percent of enzyme inhibition by Glutamate decarboxylase assay method; settings: concentration not given here
T2 sequence (whole entry): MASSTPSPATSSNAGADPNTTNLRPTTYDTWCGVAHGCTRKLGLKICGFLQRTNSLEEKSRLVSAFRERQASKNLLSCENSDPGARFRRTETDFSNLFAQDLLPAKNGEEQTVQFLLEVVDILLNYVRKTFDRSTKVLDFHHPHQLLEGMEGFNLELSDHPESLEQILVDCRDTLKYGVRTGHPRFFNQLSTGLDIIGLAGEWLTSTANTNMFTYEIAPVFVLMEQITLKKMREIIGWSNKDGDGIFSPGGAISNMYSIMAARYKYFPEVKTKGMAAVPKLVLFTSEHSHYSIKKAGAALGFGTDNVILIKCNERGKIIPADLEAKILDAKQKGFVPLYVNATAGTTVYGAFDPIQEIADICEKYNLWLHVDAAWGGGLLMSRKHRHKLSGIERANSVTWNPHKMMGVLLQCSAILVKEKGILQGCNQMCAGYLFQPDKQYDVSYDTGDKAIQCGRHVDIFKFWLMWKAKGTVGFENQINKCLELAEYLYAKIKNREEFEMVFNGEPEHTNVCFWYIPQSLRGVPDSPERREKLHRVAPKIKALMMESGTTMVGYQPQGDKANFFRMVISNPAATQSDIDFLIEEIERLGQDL
Summary of the method: (§5)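 Homogenate of rat diencephalon-midbrain in phosphate buffer pH 6.5 with Triton X-100. Incubated with 5 mM l-glutamate, 10 µM pyridoxal phosphate and test agent at 1 mM final, 30 min at 37 °C. Stopped by boiling; boiled-enzyme blanks used. GABA formed quantified fluorometrically with GABAase and NADPH.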

Rattus norvegicus [10] = organism: Rattus norvegicus; assay: Inhibition of GABA uptake from rat diencephalon-midbrain; type: functional; summary of the method: as §2
Rattus norvegicus [11] = organism: Rattus norvegicus; assay: as §3; type: functional
Rattus norvegicus [12] = organism: Rattus norvegicus; assay: Inhibition of GABA uptake from rat diencephalon-midbrain at 10 uM concentration; type: functional; summary of the method: as §2
[13] = target: Serotonin 1 (5-HT1) receptor (Rattus norvegicus) (UniProt P28564+P30940+P19327+P28565); assay: Percent inhibition of 5-hydroxytryptamine 1 receptor from rat cortex membrane using [3H]- serotonin as radioligand at 33 uM
[14] = target: T1, GABA-A receptor; anion channel (Rattus norvegicus); assay: Percent inhibition of [3H]- Diazepam binding to GABA-A Benzodiazepine receptor of rat frontal cortex membranes; type: cell membranes; settings: Membrane, concentration not given here
Summary of the method: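 Rat frontal cortex membranes with 1.5 nM [3H]diazepam (KD 9.7 nM). Nonspecific binding defined with 3 µM diazepam.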

[15] = target: T2, Glutamate decarboxylase 1 (Rattus norvegicus); assay: Percent inhibition of Glutamate decarboxylase from rat was evaluated; settings: concentration not given here; summary of the method: as §5
[16] = target: Muscarinic acetylcholine receptor (Rattus norvegicus) (UniProt P08482+P08483+P08485+P08911+P10980); assay: Percent inhibition of Muscarinic acetylcholine receptor from rat striatal membrane using [3H]- QNB as radioligand at 100 uM
Summary of the method: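 Displacement on rat striatal membranes using 0.23 nM [3H]QNB (KD 0.20 nM). Nonspecific binding defined with 1 µM atropine.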

[17] = target: D(2) dopamine receptor (Rattus norvegicus) (UniProt P61169); assay: Percent inhibition of Dopamine receptor D2 from rat striatal membrane using [3H]- spiroperidol as radioligand at 50 uM
Summary of the method: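 Rat striatal membranes with 0.22 nM [3H]spiroperidol (KD 0.287 nM). Nonspecific binding defined with 1 µM d-butaclamol.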

[18] = Dissociation constant pKa (CO2H) was evaluated; type: physicochemical
[19] = target: 4-aminobutyrate aminotransferase, mitochondrial (Rattus norvegicus) (UniProt P50554); assay: Percent inhibition of Gamma-amino-N-butyrate transaminase from rat was evaluated; settings: concentration not given here; summary of the method: as §4
[20] = Dissociation constant pKa (N) was evaluated; type: physicochemical
[21] = Distribution coefficient was evaluated; type: physicochemical; settings: octanol/water
Summary of the method: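 Distribution coefficient (log D) measured between 1-octanol and phosphate buffer, pH 7.4.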

[22] = target: Adrenergic receptor alpha-1 (Rattus norvegicus) (UniProt P15823+P23944+P43140); assay: Percent inhibition of alpha-1 adrenergic receptor from rat cortical membrane using [3H]- WB-4101 as radioligand at 10 uM
Summary of the method: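 Rat cortical membranes labelled with 0.22 nM [3H]WB4101 (KD 0.306 nM). Nonspecific binding defined with 100 µM norepinephrine.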

[23] = as §1; settings: concentration not given here
Summary of the method: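 Rat diencephalon-midbrain P2 synaptosomal fraction (0.32 M sucrose homogenate, differential centrifugation), pooled from three rats. Preincubated 15 min at 37 °C with inhibitor in oxygenated Tris/NaCl buffer pH 7.4 containing 2.7 mM CaCl2 and 10 µM aminooxyacetic acid. Then 3 min uptake of 1 µM [3H]GABA, filtration, scintillation counting, minus 0 °C uptake. Screened at 10, 1, 0.1 µM in quadruplicate.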

[24] = target: GABA-A receptor; anion channel; assay: Displacement of [3H]- muscimol from GABA-A receptor from rat cerebellum membrane at 0.24-0.45 uM; type: tissue-based
[25] = target: T2, Glutamate decarboxylase 1 (Rattus norvegicus); assay: Percent of enzyme inhibition by Glutamate decarboxylase (GAD) assay method; settings: concentration not given here; summary of the method: as §5
[26] = target: T1, GABA-A receptor; anion channel (Rattus norvegicus); settings: Cerebellum, 0.003-0.006 uM
Rattus norvegicus [27] = organism: Rattus norvegicus; assay: Inhibition of GABA uptake from rat diencephalon-midbrain at 1 uM concentration; type: functional; summary of the method: as §2

Sequence of Norepinephrine transporter (Q9WTR4 whole entry): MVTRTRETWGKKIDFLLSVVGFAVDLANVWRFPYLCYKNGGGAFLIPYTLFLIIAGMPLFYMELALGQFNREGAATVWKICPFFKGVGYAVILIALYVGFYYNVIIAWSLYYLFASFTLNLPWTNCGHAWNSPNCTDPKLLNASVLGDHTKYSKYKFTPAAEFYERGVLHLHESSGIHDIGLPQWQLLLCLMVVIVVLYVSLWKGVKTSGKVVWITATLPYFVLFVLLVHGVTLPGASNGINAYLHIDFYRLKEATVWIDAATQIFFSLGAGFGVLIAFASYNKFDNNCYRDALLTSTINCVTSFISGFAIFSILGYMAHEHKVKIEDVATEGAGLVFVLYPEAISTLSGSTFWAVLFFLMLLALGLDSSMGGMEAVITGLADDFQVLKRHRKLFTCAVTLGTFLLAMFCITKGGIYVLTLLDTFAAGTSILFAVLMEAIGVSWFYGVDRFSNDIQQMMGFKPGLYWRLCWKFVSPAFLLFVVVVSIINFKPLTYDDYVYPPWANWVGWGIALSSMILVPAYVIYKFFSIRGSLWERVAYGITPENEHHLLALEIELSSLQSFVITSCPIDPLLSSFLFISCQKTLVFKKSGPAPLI
Sequence of 4-aminobutyrate aminotransferase, mitochondrial (Rattus norvegicus) (P50554 28-500 limits assumed): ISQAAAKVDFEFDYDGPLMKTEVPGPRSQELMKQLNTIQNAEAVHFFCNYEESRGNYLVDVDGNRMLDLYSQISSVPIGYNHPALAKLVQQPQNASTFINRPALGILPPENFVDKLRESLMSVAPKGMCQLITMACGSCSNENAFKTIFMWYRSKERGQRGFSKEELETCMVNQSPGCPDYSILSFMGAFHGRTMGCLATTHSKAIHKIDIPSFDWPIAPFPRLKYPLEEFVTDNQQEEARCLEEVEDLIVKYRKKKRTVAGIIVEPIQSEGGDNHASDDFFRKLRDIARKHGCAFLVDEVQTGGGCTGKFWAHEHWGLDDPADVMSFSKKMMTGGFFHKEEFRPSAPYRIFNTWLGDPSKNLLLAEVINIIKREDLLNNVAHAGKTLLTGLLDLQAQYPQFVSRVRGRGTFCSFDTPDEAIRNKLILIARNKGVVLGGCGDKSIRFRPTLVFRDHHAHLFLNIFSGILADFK
Sequence of D(2) dopamine receptor (Rattus norvegicus) (P61169 whole entry): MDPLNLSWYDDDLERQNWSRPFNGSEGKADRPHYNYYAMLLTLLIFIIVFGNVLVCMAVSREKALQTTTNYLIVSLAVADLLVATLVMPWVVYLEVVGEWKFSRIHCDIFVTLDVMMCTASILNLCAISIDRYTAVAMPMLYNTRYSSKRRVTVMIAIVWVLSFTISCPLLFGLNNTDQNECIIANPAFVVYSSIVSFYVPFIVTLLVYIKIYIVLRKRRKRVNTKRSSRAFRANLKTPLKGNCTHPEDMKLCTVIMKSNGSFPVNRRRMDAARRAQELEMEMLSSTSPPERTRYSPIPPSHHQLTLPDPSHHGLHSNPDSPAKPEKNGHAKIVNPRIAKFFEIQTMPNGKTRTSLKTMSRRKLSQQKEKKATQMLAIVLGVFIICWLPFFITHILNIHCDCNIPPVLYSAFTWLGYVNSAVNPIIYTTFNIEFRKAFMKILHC

With `CCOC(=O)C1CCCN(CCC=C(c2ccccc2)c2ccccc2)C1` (configuration not stated) the Increase (Rattus norvegicus [1]) was 17%.

For `O=C(O)C1CN(CCC=C(c2ccccc2)c2ccccc2)CCC1O` (configuration not stated), the IC50 [2] was 0.26 µM, the inhibition [3] was 48% and the IC50 [4] was 33.6 µM.

In the case of `O=C(O)C1CCCNC1` (configuration not stated) [NIPECOTIC ACID], the pKa [5] is reported as 3.45, the IC50 (Rattus norvegicus [6]) is reported as 3.94 µM and the pKa [7] is reported as 10.3. It also gave an inhibition [8] of 3% and an inhibition [9] of 0%.

`NC1CCCC(C(=O)O)C1` (configuration not stated) showed an IC50 (Rattus norvegicus [6]) of 8.13 µM.

For `O=C(O)[C@H]1CCCNC1` [(S)-NIPECOTIC ACID], the IC50 (Rattus norvegicus [10]) was 9.88 µM.

For `CN(C)CCCN1c2ccccc2CCc2ccccc21` [IMIPRAMINE], the Inhibition (Rattus norvegicus [1]) was 68% and the IC50 (Rattus norvegicus [11]) was 0.027 µM.

Work on `O=C(O)[C@@H]1CCCNC1` [(R)-NIPECOTIC ACID] yielded an IC50 (Rattus norvegicus [6]) of 1.69 µM.

`O=C(O)C1CCCN(CC=C(c2ccccc2)c2ccccc2)C1` (configuration not stated) gave an Inhibition (Rattus norvegicus [12]) of 5%.

`O=C(O)C1CCCN(CCC=C(c2ccccc2)c2ccccc2)C1` (configuration not stated) gave an inhibition [13] of 16%, an inhibition [14] of 21% and an inhibition [15] of 7%. It also gave an inhibition [16] of 12%, an inhibition [3] of 8% and an IC50 (Rattus norvegicus [6]) of 0.2 µM. It also gave an inhibition [17] of 22%, a pKa [18] of 3.32 and an inhibition [19] of 12%. For the same compound, the pKa [20] was 9.36, the logD [21] was 1.14 and the inhibition [22] was 12%. For the same compound, the IC50 (Rattus norvegicus [11]) was 117 µM.

In the case of `NOCC(=O)O`, the inhibition [8] is reported as 83%.

With `COC(=O)C1=CCCNC1` the inhibition [23] was 4%.

For `O=C(O)CC1CCNC1` (configuration not stated), the IC50 (Rattus norvegicus [6]) was 1.54 µM and the IC50 [24] was 0.33 µM.

Work on `O=C(O)C1=CCCNC1` [GUVACINE] yielded an inhibition [3] of 27%, an IC50 (Rattus norvegicus [6]) of 4.92 µM and an inhibition [8] of 7%. The inhibition [25] was 0%.

`NNC(=O)c1ccncc1` gave an inhibition [9] of 42%.

`O=C(O)C1CCCN(CCCC(c2ccccc2)c2ccccc2)C1` (configuration not stated) showed an Inhibition (Rattus norvegicus [12]) of 27%.

In the case of `NCc1cc(O)no1`, the inhibition [26] is reported as 0.004%.

In the case of `O=C(O)C1CNCCC1O` (configuration not stated), the inhibition [3] is reported as 10%, the IC50 (Rattus norvegicus [6]) is reported as 4.56 µM and the Inhibition (Rattus norvegicus [11]) is reported as 7%.

`O=C(O)C1CCCC(NCCC=C(c2ccccc2)c2ccccc2)C1` (configuration not stated) gave an Inhibition (Rattus norvegicus [12]) of 54% and an IC50 (Rattus norvegicus [11]) of 29.9 µM.

`O=C(O)C1=CCCN(CCC=C(c2ccccc2)c2ccccc2)C1` showed an inhibition [14] of 5%, an inhibition [15] of 7% and an inhibition [3] of 8%. The IC50 (Rattus norvegicus [6]) was 0.2 µM, the inhibition [19] was 9% and the IC50 (Rattus norvegicus [11]) was 58.2 µM.

In the case of `O=C(O)C1CCCN(CCCC=C(c2ccccc2)c2ccccc2)C1` (configuration not stated), the Inhibition (Rattus norvegicus [27]) is reported as 31%.

`CCOC(=O)C1CCCNC1` (configuration not stated) gave an Inhibition (Rattus norvegicus [1]) of 52%.

Compound `O=C(O)[C@H]1CCCN(CCC=C(c2ccccc2)c2ccccc2)C1` has an IC50 (Rattus norvegicus [6]) of 1.91 µM and an IC50 (Rattus norvegicus [11]) of 180 µM.

With `O=C(O)[C@@H]1CCCN(CCC=C(c2ccccc2)c2ccccc2)C1` the IC50 (Rattus norvegicus [6]) was 0.11 µM and the IC50 (Rattus norvegicus [11]) was 123 µM.

`O=C(O)CCCNCCC=C(c1ccccc1)c1ccccc1` gave an IC50 [2] of 16.5 µM, an inhibition [3] of 35% and an IC50 [4] of 35.1 µM.

For `O=C(O)CC1CCN(CCC=C(c2ccccc2)c2ccccc2)C1` (configuration not stated), the IC50 [2] was 0.12 µM, the inhibition [3] was 20% and the IC50 [4] was 108 µM.
